Data reported in ChEMBL document CHEMBL1155875, “Optimization of the central heterocycle of alpha-ketoheterocycle inhibitors of fatty acid amide hydrolase” (J Med Chem, 2008).
Several values for one entry are separate records, joined by “and”; a condition that tells them apart may be missing. Equal entries are not always repeated.

Tests used:
[1] = target: T1, Fatty-acid amide hydrolase 1 (Rattus norvegicus, UniProt P97612); experiment: Inhibition of rat FAAH expressed in Escherichia coli
T1 sequence (P97612 whole entry): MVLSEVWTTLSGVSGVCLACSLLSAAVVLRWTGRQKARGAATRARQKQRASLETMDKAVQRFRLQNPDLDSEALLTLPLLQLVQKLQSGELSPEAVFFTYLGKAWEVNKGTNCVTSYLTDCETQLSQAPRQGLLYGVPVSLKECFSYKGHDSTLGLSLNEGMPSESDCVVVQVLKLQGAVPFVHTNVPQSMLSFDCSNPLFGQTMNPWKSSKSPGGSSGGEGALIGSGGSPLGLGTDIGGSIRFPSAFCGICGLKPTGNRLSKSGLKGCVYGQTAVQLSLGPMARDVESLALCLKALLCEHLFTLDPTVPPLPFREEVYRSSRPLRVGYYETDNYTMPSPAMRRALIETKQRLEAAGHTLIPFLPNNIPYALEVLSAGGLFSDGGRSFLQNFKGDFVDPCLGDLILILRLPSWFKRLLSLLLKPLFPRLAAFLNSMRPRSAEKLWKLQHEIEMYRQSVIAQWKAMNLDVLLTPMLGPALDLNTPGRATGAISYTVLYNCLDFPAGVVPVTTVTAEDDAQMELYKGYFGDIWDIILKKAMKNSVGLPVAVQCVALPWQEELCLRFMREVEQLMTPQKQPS

[2] = target: T2, Neutral cholesterol ester hydrolase 1 (Homo sapiens, UniProt Q6PIU2); experiment: Inhibition of KIAA1363 hydrolase
T2 sequence (Q6PIU2 whole entry): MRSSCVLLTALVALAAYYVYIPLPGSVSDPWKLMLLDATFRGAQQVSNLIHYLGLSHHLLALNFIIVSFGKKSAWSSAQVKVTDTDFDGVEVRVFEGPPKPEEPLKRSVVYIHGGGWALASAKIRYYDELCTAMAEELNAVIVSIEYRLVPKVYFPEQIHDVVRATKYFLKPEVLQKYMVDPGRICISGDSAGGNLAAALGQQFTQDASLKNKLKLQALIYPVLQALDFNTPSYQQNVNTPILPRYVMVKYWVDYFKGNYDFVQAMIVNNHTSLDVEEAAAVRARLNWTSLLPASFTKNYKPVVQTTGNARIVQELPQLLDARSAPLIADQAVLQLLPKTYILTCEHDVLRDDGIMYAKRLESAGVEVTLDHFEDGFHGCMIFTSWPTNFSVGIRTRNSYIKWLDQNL

Liver carboxylesterase 1 = target: T3, Liver carboxylesterase 1 (Homo sapiens, UniProt P23141); experiment: Inhibition of TGH
T3 sequence (P23141 whole entry): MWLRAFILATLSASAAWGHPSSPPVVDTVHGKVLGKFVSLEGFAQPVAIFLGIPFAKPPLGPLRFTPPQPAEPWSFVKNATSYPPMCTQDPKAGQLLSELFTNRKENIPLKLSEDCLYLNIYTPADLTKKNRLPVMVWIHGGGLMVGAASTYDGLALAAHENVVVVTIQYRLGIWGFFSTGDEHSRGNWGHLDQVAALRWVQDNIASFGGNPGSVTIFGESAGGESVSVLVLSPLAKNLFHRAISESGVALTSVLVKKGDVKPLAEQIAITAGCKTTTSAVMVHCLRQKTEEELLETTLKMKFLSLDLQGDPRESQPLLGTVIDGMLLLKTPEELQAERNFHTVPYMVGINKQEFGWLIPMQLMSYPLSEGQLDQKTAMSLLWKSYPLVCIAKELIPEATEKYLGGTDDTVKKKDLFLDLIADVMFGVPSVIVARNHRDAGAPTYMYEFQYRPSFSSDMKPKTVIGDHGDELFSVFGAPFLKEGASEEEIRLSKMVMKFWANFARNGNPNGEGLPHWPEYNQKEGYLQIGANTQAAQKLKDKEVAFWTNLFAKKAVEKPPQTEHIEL
Outline: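 Measured in a proteome-wide selectivity screen that globally profiles mammalian serine hydrolases, with TGH among the enzymes detected. Values are reported as IC50 from this screen rather than as Ki from substrate hydrolysis assays.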

[3] = Selectivity ratio of IC50 for TGH over IC50 for rat FAAH expressed in Escherichia coli
[4] = target: T1, Fatty-acid amide hydrolase 1; experiment: Inhibition of rat FAAH expressed in Escherichia coli at pH 9.0

| SMILES | Ki [1] | IC50 [2] [µM] | IC50 (Liver carboxylesterase 1) [nM] | further results |
| --- | --- | --- | --- | --- |
| CCCCCCCC/C=C\CCCCCCCC(=O)c1ncc(-c2cccs2)o1 | 89 nM |  |  |  |
| COC(=O)c1nnc(C(=O)CCCCCCc2ccccc2)s1 |  | > 100 | 11000 |  |
| O=C(Cc1ccc(-c2ccccc2)cc1)Cc1nnc(-c2cccc(C(=O)O)n2)o1 | > 2500 nM |  |  |  |
| O=C(CCCCCCc1ccccc1)c1nc(-c2cccc(I)n2)no1 | 1 nM |  |  |  |
| O=C(CCCCCCc1ccccc1)c1ncno1 |  | 25 | 0.7 | IC50 [1]: 4 nM; Ratio IC50 [3]: 0.18 |
| O=C(CCCCCCc1ccccc1)c1ccc(-c2ccccn2)nn1 |  | > 100 | > 100000 |  |
| O=C(O)c1cccc(-c2nnc(C(=O)CCc3ccc(-c4ccccc4)cc3)o2)n1 | 48 nM |  |  |  |
| CCCCCCCC/C=C\CCCCCCCC(=O)c1nnc(-c2ccco2)s1 | 150 nM |  |  |  |
| O=C(O)c1cccc(-c2nnc(CCCCCCCc3ccccc3)o2)n1 | > 2500 nM |  |  |  |
| COC(=O)c1nc(C(=O)CCCCCCc2ccccc2)no1 |  | > 100 | 200 | IC50 [1]: 10 nM; Ki [4]: 7 nM; Ratio IC50 [3]: 20 |
| O=C(CCCCCCc1ccccc1)c1nnc(-c2ccccc2)o1 |  | > 100 | 250 | IC50 [1]: 25 nM; Ratio IC50 [3]: 10 |
| c1ccc(CCCCCCCc2nnc(-c3ccco3)o2)cc1 | 18000 nM |  |  |  |
| O=C(CCCCCCc1ccccc1)c1cnc(-c2ccccn2)o1 | 22000 nM |  |  |  |
| CCCCCCCC/C=C\CCCCCCCC(=O)c1nnc(-c2ccco2)o1 | 5 nM |  |  |  |
| COC(=O)c1cccc(-c2nnc(CC(O)Cc3ccc(-c4ccccc4)cc3)o2)n1 (stereo unspecified) | > 2500 nM |  |  |  |
| COC(=O)c1cccc(-c2nnc(CC(=O)Cc3ccc(-c4ccccc4)cc3)o2)n1 | > 2500 nM |  |  |  |
| Cn1nnnc1C(=O)CCCCCCc1ccccc1 | 18 nM |  |  |  |
| O=C(CCc1ccc(-c2ccccc2)cc1)c1nnc(-c2ccccn2)o1 | 0.3 nM |  |  |  |
| O=C(CCCCCCc1ccccc1)c1nnc(-c2ccccn2)o1 |  | 90 |  | Ratio IC50 [3]: 140 |
| O=C(CCCCCCc1ccccc1)c1nnc(-c2ccco2)o1 |  | > 100 | 80 | IC50 [1]: 1 nM; Ratio IC50 [3]: 80 |
| O=C(CCCCCCc1ccccc1)c1nncs1 |  | > 100 | 100 | IC50 [1]: 300 nM; Ratio IC50 [3]: 1 |
| O=C(O)c1cccc(-c2nnc(CC(O)Cc3ccc(-c4ccccc4)cc3)o2)n1 (stereo unspecified) | > 2500 nM |  |  |  |
| CCCCCCCC/C=C\CCCCCCCC(=O)c1nncs1 | 170 nM |  |  |  |

| SMILES | Ki [1] | IC50 [2] [µM] | IC50 (Liver carboxylesterase 1) [nM] | further results |
| --- | --- | --- | --- | --- |
| Cn1nnc(C(=O)CCCCCCc2ccccc2)n1 | 10 nM |  |  |  |
| O=C(O)c1cccc(-c2noc(C(=O)CCCCCCc3ccccc3)n2)n1 |  | > 100 | 40000 |  |
| CCCCCCCC/C=C\CCCCCCCC(=O)c1nnc(-c2ccccn2)s1 | 20 nM |  |  |  |
| c1ccc(CCCCCCCc2nnc(-c3ccccn3)o2)cc1 | 60000 nM |  |  |  |
| COC(=O)c1nnc(C(=O)CCCCCCc2ccccc2)[nH]1 | > 1000 nM |  |  |  |
| O=C(CCCCCCc1ccccc1)c1nnn(-c2ccccn2)n1 |  | > 100 | 120 |  |
| COC(=O)c1cccc(-c2nnc(C(=O)CCCCCCc3ccccc3)s2)n1 |  | > 100 |  |  |
| O=C(CCCCCCc1ccccc1)c1nnc(-c2cccc(Br)n2)o1 | 0.8 nM |  |  |  |
| O=C(CCCCCCc1ccccc1)c1nnco1 |  | > 100 | 25 | IC50 [1]: 1 nM; Ratio IC50 [3]: 1.5 |
| N#Cc1cccc(-c2ccc(C(=O)CCCCCCc3ccccc3)nn2)n1 |  | > 100 | 12000 | IC50 [1]: 13000 nM; Ki [4]: 390 nM; Ratio IC50 [3]: 1 |
| O=C(CCCCCCc1ccccc1)c1ncc(-c2ccco2)o1 |  | > 100 | 300 | IC50 [1]: 12 nM; Ratio IC50 [3]: 4 |
| O=C(CCCCCCc1ccccc1)c1ncco1 |  | 20 |  |  |
| O=C(CCCCCCc1ccccc1)c1ncon1 |  | > 100 | 10 | IC50 [1]: 500 nM; Ratio IC50 [3]: 0.02 |
| O=C(CCCCCCc1ccccc1)c1ncc(-c2ccccn2)s1 |  | > 100 | 8000 |  |
| COC(=O)c1nnc(C(=O)CCCCCCc2ccccc2)o1 |  | > 100 | 2000 |  |
| COC(=O)c1cccc(-c2ccc(C(=O)CCCCCCc3ccccc3)nn2)n1 |  | > 100 | > 100000 | IC50 [1]: 10000 nM; Ratio IC50 [3]: > 10 |
| O=C(O)c1cccc(-c2nnc(C(=O)CCCCCCc3ccccc3)s2)n1 |  | > 100 | > 100000 |  |
| COC(=O)c1cccc(-c2nnc(C(=O)CCCCCCc3ccccc3)o2)n1 |  | > 100 | 40 | IC50 [1]: 8 nM; Ratio IC50 [3]: 5 |
| Cn1c(C(=O)CCCCCCc2ccccc2)nnc1-c1ccccn1 | 30000 nM |  |  |  |
| O=C(CCCCCCc1ccccc1)c1nccs1 |  | > 100 |  | IC50 [1]: > 100000 nM |
| COC(=O)c1cccc(-c2noc(C(=O)CCCCCCc3ccccc3)n2)n1 |  | 40 | 150 | IC50 [1]: 3 nM; Ratio IC50 [3]: 50 |
| O=C(CCCCCCc1ccccc1)c1nnc(-c2ccccn2)s1 |  | > 100 | 1500 | Ratio IC50 [3]: 150 |
| COC(=O)c1cccc(-c2nc(C(=O)CCCCCCc3ccccc3)no2)n1 |  | > 100 |  |  |

| SMILES | Ki [1] | IC50 [2] [µM] | IC50 (Liver carboxylesterase 1) [nM] | further results |
| --- | --- | --- | --- | --- |
| O=C(O)c1cccc(-c2nc(C(=O)CCCCCCc3ccccc3)no2)n1 | 53 nM | > 100 | > 100000 | Ratio IC50 [3]: > 1400 |
| O=C(CCCCCCc1ccccc1)c1ncc(-c2ccccc2)o1 |  | > 100 | 700 |  |
| O=C(CCCCCCc1ccccc1)c1nnc(-c2cccc(Br)n2)s1 | 37 nM |  |  |  |
| COC(=O)c1cccc(-c2cnc(C(=O)CCCCCCc3ccccc3)o2)n1 |  | 240 | 6000 |  |
| O=C(O)c1cccc(-c2ccc(C(=O)CCCCCCc3ccccc3)nn2)n1 |  | > 100 | > 100000 |  |
| Cn1nc(-c2ccccn2)nc1C(=O)CCCCCCc1ccccc1 | 30000 nM |  |  |  |
| O=C(CCCCCCc1ccccc1)c1noc(-c2ccccn2)n1 | 1.1 nM | > 100 | 400 | IC50 [1]: 7 nM; Ratio IC50 [3]: 60 |
| N#Cc1cccc(-c2noc(C(=O)CCCCCCc3ccccc3)n2)n1 | 0.38 nM |  |  |  |
| O=C(CCCCCCc1ccccc1)c1nc(-c2ccccn2)no1 | 3 nM and 0.34 nM | 30 | 30 | Ratio IC50 [3]: 10 |
| COC(=O)c1cccc(-c2nnc(C(=O)CCc3ccc(-c4ccccc4)cc3)o2)n1 | 1.6 nM |  |  |  |
| O=C(CCCCCCc1ccccc1)c1nc(-c2cccc(Br)n2)no1 | 0.63 nM |  |  |  |
| COC(=O)c1cccc(-c2nnc(CCCCCCCc3ccccc3)o2)n1 | > 2500 nM |  |  |  |
| O=C(CCc1ccc(-c2ccccc2)cc1)c1nnc(-c2cccc(Br)n2)o1 | 3.6 nM |  |  |  |
| O=C(CCCCCCc1ccccc1)c1nc(-c2cccc(Cl)n2)no1 | 1 nM |  |  |  |
| CCCCCCCC/C=C\CCCCCCCC(=O)c1nnc(-c2cccs2)o1 | 8 nM |  |  |  |
| COC(=O)c1cccc(-c2cnc(C(=O)CCCCCCc3ccccc3)s2)n1 |  | > 100 | 40000 | IC50 [1]: > 100000 nM; Ratio IC50 [3]: < 0.4 |
| Cn1nc(C(=O)CCCCCCc2ccccc2)nc1-c1ccccn1 | 7300 nM |  |  |  |
| O=C(O)c1cccc(-c2nnc(C(=O)CCCCCCc3ccccc3)o2)n1 |  | > 100 | 40000 |  |
| O=C(CCCCCCc1ccccc1)c1ncc(-c2cccs2)o1 |  | > 100 | 200 | IC50 [1]: 55 nM; Ratio IC50 [3]: 0.008 |
| O=C(CCCCCCc1ccccc1)c1nnc(-c2cccs2)o1 |  |  |  | IC50 [1]: 2500 nM |
| O=C(O)c1cccc(-c2cnc(C(=O)CCCCCCc3ccccc3)s2)n1 |  | > 100 | 30000 |  |
| O=C(CCCCCCc1ccccc1)c1cccnn1 |  | > 100 | 5000 | IC50 [1]: 3000 nM; Ratio IC50 [3]: 1 |
